Test results as given in ChEMBL document CHEMBL1149444, “Discovery of imidazo[1,2-b][1,2,4]triazines as GABA(A) alpha2/3 subtype selective agonists for the treatment of anxiety” (J Med Chem, 2006).

Columns and labels:
[1] = Oral bioavailability in dog at 1 mg/kg, iv or 1 mg/kg, po; assay type: ADME, organism-based, Canis lupus familiaris; conditions: in vivo
How it was run: (§1)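 Pharmacokinetics in rat, dog or rhesus after 1 mg/kg iv and 1 mg/kg po dosing. Plasma clearance (mL/min/kg), half-life (h), volume of distribution (L/kg) and oral bioavailability (%) were derived.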

[2] = Oral bioavailability in rat at 1 mg/kg, iv or 1 mg/kg, po; assay type: ADME, organism-based; conditions: in vivo; how it was run: as §1
[3] = Plasma clearance in dog at 1 mg/kg, iv or 1 mg/kg, po; assay type: ADME, organism-based, Canis lupus familiaris; how it was run: as §1
[4] = target: GABA-A receptor; alpha-3/beta-3/gamma-2 (Homo sapiens) (UniProt P18507+P28472+P34903); experiment: Efficacy against recombinant human GABAA alpha3 receptor plus beta-3-gamma-2 expressed in L(tk-) cells by whole cell patch clamp method relative to chlordiazepoxide; assay type: functional, cell-based
How it was run: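 Whole-cell patch clamp on L(tk-) cells stably expressing the receptor (alpha plus beta3gamma2). GABA applied at an EC20-equivalent concentration. Modulation of the current measured with increasing test concentrations. Efficacy expressed relative to the maximal chlordiazepoxide response (set at 1.00) or as a percentage.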

[5] = target: GABA-A receptor; alpha-5/beta-3/gamma-2 (Homo sapiens) (UniProt P18507+P28472+P31644); experiment: Efficacy against recombinant human GABAA alpha-5 receptor plus beta3gamma2 expressed in L(tk-) cells by whole cell patch clamp method relative to chlordiazepoxide; assay type: functional, cell-based
How it was run: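 Whole-cell patch clamp on L(tk-) cells stably expressing human alpha subunit plus beta3gamma2. GABA applied at an EC20-equivalent concentration. Modulation of that current measured across increasing test-compound concentrations. Efficacy is expressed relative to the maximal response to the full agonist chlordiazepoxide, set at 1.00.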

[6] = target: T1, GABA-A receptor; alpha-3/beta-3/gamma-2 (Homo sapiens, UniProt P18507+P28472+P34903); experiment: Displacement of [3H]Ro 15-1788 from recombinant human GABAA alpha3 receptor plus beta-3-gamma-2 expressed in L(tk-) cells; assay type: cell-based
T1 sequence (P18507 whole entry): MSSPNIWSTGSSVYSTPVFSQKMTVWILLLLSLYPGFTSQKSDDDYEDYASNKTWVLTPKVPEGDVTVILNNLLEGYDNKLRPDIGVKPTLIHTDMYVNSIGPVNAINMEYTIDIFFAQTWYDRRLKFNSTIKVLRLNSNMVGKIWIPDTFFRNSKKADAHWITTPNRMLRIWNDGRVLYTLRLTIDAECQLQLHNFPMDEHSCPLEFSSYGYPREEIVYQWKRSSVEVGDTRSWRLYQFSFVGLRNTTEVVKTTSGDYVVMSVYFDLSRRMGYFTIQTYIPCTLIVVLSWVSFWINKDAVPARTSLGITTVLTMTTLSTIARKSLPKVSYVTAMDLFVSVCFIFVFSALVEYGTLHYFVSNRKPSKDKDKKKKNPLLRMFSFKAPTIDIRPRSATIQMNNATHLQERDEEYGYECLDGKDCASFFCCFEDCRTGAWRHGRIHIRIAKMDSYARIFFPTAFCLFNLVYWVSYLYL
T1 sequence (P28472 whole entry): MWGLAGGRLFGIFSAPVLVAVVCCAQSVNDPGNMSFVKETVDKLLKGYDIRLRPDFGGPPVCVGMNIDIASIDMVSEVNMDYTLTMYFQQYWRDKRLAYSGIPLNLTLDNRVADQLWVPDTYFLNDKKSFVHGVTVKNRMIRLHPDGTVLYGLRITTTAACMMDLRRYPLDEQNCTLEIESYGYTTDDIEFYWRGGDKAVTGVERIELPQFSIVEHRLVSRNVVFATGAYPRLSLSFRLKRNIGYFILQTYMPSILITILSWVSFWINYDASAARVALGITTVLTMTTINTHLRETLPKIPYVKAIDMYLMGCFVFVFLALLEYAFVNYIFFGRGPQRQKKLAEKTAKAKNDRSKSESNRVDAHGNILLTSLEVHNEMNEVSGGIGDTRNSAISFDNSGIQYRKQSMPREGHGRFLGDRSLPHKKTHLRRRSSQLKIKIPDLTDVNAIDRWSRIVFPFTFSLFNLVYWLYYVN
T1 sequence (P34903 whole entry): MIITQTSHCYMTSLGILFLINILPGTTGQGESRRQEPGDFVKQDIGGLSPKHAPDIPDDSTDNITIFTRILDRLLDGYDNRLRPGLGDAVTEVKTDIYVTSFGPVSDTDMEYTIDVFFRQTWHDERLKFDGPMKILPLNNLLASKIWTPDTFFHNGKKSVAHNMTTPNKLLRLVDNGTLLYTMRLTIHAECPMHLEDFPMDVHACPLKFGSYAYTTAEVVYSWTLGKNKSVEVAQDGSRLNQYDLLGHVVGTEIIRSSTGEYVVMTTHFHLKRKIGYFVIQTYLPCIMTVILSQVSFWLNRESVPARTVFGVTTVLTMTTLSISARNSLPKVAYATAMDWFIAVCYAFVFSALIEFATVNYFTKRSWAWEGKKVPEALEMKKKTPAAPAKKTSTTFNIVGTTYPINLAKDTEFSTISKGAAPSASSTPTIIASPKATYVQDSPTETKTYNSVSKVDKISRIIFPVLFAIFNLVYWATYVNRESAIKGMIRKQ
How it was run: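 Inhibition of [3H]Ro15-1788 binding to human recombinant GABAA receptors stably expressed in L(tk-) cells, alpha subunit combined with beta3 and gamma2. Six to eight test concentrations spaced in half-log units. Ki reported as geometric mean of n = 2-12.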

[7] = Volume of distribution in dog at 1 mg/kg, iv or 1 mg/kg, po; assay type: ADME, organism-based, Canis lupus familiaris; conditions: in vivo, read-out: Vdss; how it was run: as §1
[8] = Plasma clearance in rat at 1 mg/kg, iv or 1 mg/kg, po; assay type: ADME, organism-based
How it was run: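 Rat pharmacokinetics after dosing at 1 mg/kg iv and 1 mg/kg po. Plasma clearance in mL/min/kg, half-life in h and volume of distribution in L/kg.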

[9] = target: T2, GABA-A receptor; alpha-1/beta-3/gamma-2 (Homo sapiens, UniProt P14867+P18507+P28472); experiment: Displacement of [3H]Ro 15-1788 from recombinant human GABAA alpha-1 receptor plus beta3gamma2 expressed in L(tk-) cells; assay type: cell-based
T2 sequence (P14867 whole entry): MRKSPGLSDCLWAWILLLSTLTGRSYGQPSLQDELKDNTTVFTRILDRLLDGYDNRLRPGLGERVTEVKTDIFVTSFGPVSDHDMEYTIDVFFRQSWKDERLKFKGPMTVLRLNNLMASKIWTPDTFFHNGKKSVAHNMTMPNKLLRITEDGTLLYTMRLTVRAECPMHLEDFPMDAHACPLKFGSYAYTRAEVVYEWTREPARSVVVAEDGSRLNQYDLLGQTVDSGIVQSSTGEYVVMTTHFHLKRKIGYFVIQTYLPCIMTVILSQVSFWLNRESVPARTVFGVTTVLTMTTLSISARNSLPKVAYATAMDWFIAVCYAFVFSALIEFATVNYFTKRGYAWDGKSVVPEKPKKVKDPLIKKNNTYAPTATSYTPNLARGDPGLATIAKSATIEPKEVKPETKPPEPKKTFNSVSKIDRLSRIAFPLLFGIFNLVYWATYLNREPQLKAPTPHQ
T2 sequence (P18507 whole entry): T1 sequence (P18507 whole entry)
T2 sequence (P28472 whole entry): T1 sequence (P28472 whole entry)

[10] = Half life in rhesus at 1 mg/kg, iv or 1 mg/kg, po; assay type: ADME, organism-based, Macaca mulatta; conditions: rhesus monkey, in vivo; how it was run: as §1

## CC(C)(O)c1cnn2c(-c3ccc(F)c(-c4c(F)cccc4C#N)c3)cnc2n1
[1]
  bioavailability: 22%
[2]
  bioavailability: 77%
[3]
  clearance: 4.6 mL/min/kg
[4]
  Efficacy: 50%
[5]
  Efficacy: 0.37%
[6]
  Ki: 2 nM
[7]
  Vd: 1.9 L/kg
[8]
  clearance: 2.4 mL/min/kg
[9]
  Ki: 0.73 nM
[10]
  half-life: 4.9 h
